A selection: hits, their analogues and other compounds. The true share with any hit is near 3.9%.
AHR act = activators of human aryl hydrocarbon receptor | P35869 | AHR-responsive luciferase reporter cells, luminescence | activation, % at 5 µM | actives 2.5% (n = 320,000) | AID 2796; in the data active = activation above about 47%
SR-BI HDL uptake = inhibitors of mouse SR-BI mediated HDL lipid uptake | Q61009 | ldlA[mSR-BI] CHO cells, DiI-HDL uptake fluorescence, 3 h | inhibition, % at 12.5 µM | actives 0.96% (n = 320,000) | AID 488896;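 active = mean replicate inhibition of at least 70% and a set share of replicates each scoring 70 or more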
Target sequence (Q61009 whole entry, looked up): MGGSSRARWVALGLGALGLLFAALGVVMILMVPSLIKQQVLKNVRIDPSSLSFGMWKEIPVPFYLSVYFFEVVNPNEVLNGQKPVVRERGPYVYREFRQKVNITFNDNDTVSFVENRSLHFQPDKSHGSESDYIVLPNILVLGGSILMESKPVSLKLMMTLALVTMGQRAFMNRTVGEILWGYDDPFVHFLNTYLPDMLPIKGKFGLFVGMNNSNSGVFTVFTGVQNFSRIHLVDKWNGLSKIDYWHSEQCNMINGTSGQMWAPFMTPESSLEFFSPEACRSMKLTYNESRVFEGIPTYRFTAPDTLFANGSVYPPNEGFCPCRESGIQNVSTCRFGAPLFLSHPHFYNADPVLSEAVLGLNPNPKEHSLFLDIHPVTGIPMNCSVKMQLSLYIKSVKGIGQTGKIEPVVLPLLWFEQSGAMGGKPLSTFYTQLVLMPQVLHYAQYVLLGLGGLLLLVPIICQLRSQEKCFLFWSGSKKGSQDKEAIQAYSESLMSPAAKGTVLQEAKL
SR-BI DiI-HDL act = SR-BI HDL lipid transfer activation. activation, % at 12.5 µM. actives 0.096% (n = 320,000). CHO ldlA[mSR-BI] cells, DiI-HDL uptake fluorescence, 3 h; 100 = double the neutral-control signal. AID 504775;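 active = mean replicate activation of at least 60% and every replicate at or above 60%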
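System: LDL receptor-deficient CHO ldlA cells overexpressing murine SR-BI | Timing: 3 h uptake period with compound, 37 °C | Medium: HEPES-buffered (25 mM, pH 7.4) F12 plus 0.5% BSA | Dosing: Single-point compound dose | Signal: Bottom-read fluorescence, 550/595 nm | Read-out: Retained DiI signal reflecting DiI-HDL uptake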
HIF activator = HIF pathway transcriptional activation; U2OS HRE-luciferase reporter, luminescence; normalized: DMSO 0%, desferrioxamine 100%; activation, % at 7.5 µM (by protocol); actives 0.32% (n = 300,000); AID 1910;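 active = mean activation of at least 10% of the iron chelator positive control signal, with at least half of replicates also reaching 10%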
FXN GAA850 act = activators of GAA850 frataxin (FXN) promoter. HEK293 lucGAA850 FXN promoter luciferase reporter, 24 h; percent of 10 µM SAHA response. activation, % at 6 µM. actives 0.56% (n = 360,000);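 active = activation above the average of all compounds screened plus 3 SD, cutoff fixed separately per campaign, cut at about 7.5% in these data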
ABCB6 inh 2 = blocks the human ABCB6 transporter; Q9NP58; K562-ABCB6 porphyrin accumulation, flow cytometry, 1 h; hits give low values; fluorescence ratio to DMSO, % at 10 µM; actives 0.19% (n = 360,000);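 active = fluorescence ratio to DMSO below 75%, the collection mean minus 3 SD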;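 also: signal is porphyrin accumulated inside mitochondria; lower ratio means ABCB6 inhibition with less porphyrin fluorescence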
Each line names hits and unclear results; the compound was inactive in the other large screens; ! = not active in a repeat.

Nc1c(Cl)cnc(C(Cl)(Cl)Cl)c1Cl	AHR act 66.8
Cc1cccn2cc(-c3c[nH]c4ccccc34)nc12	AHR act 58.7
CCOC(=O)C1(CC2CCCCO2)CCN(Cc2cc(F)ccc2-n2cccn2)CC1 (configuration not stated)	none
Cc1nn(C)cc1NC(=O)c1cc2nc(-c3ccco3)cc(C(F)(F)F)n2n1	none
Cc1ccccc1NC(=O)Nc1ccc2c(c1)OCO2	AHR act 68.2
Cc1cccc(NC(=O)CNC(=O)COc2ccc(C(=O)c3ccc(F)cc3)cc2)c1C	none
CC(=O)c1cc2c(cc1N/C(=N/S(=O)(=O)c1ccccc1)c1ccc(Cl)cc1)OCO2	AHR act 94.1
CC(C)CC(C(=O)OCC(=O)Nc1ncc(Cl)cc1Cl)N1C(=O)c2ccccc2C1=O (configuration not stated)	none
N/C(=N\OC(=O)c1cccc([N+](=O)[O-])c1)c1cccnc1	AHR act 114
COc1ccc(N2CC(C(=O)Nc3cccc(S(=O)(=O)N4CCCC4)c3)CC2=O)c(OC)c1 (configuration not stated)	none
O=C(N/N=C/C(Cl)=C/c1ccccc1)c1ccccc1F	none
CC(=O)c1ccc(NC(=O)c2cc(=O)[nH]c3ccccc23)cc1	none
N#Cc1c(N)nc2c(c1N)CC(=O)N2c1ccc(Cl)cc1	AHR act 89
Cc1ccc(C)c(-c2nc3ccc(N)cc3[nH]2)c1	none
O=C(NC(=S)NCc1ccccc1)c1ccccc1	SR-BI DiI-HDL act 65.0
CCOc1ccccc1NC(=O)CC1Nc2ccccc2NC1=O (configuration not stated)	AHR act 78 (no result: SR-BI HDL uptake, SR-BI DiI-HDL act)
COc1ccccc1NC(=O)c1cc(-c2ccc(OC)c(OC)c2)nc2ccccc12	none (no result: AHR act)
Cc1ccc(NC(=O)C2CSC3(C)CCC(=O)N23)cc1S(=O)(=O)N1CCCCCC1 (configuration not stated)	none (no result: HIF activator)
Cc1ccc(-c2cc(N)n(-c3ccc(C)cc3)n2)cc1	AHR act 51.8
COc1ccc(OC)c(-c2cc(C(=O)Nc3cc(C)n(Cc4ccc(Cl)cc4)n3)no2)c1	SR-BI HDL uptake 89.0
O=C(NNC(=S)NC1CCCCC1)c1cccs1	none
CN1CC(C(=O)O)Cc2c1ccc1ccccc21 (configuration not stated)	AHR act 53.5
CCC(C)c1ccc(O)c(N)c1 (configuration not stated)	none
COc1ccc2c(c1)c1nnc(SCC(=O)NC3CC3)nc1n2C	AHR act 72
Cc1ccc([N+](=O)[O-])cc1-c1ccc(/C=N\n2nnnc2N)o1	none
COc1cc2c(cc1NC(=O)c1cc(-c3cccnc3)nc3ccc(C)cc13)oc1ccccc12	SR-BI HDL uptake 78
CC[C@]12c3[nH]c4ccc(Cl)cc4c3CCN1C(=O)[C@@H](CC(=O)NCc1ccc(OC)c(OC)c1)C[C@@H]2C(=O)N1CCN(C(=O)c2ccco2)CC1	SR-BI HDL uptake 78.1 (no result: AHR act, HIF activator)
Cc1cccc(S(=O)(=O)N/N=c2\sc3ccccc3n2C)c1	AHR act 66
CCN(CC)C(=O)c1cccc(NC(=O)c2cc(-c3ccccn3)nc3ccccc23)c1	SR-BI HDL uptake 75 (no result: HIF activator)
COc1ccccc1C(=O)c1nc2ccccc2n1C	AHR act 62
COc1ccc(Nc2cc(C)nc3c(C)cccc23)cc1OC	AHR act 67.7
CCC(=O)N1CCc2cc(S(=O)(=O)NCCC(=O)N3CCN(c4cccc(OC)c4)CC3)ccc21	HIF activator 30
O=C1C=C(Nc2ccccc2O)c2ccccc2C1=O	AHR act 71.5
CN(C)S(=O)(=O)c1ccc(C(=O)NNC(=O)c2ccccc2-n2cccc2)cc1	none (no result: HIF activator)
O=C(NC1CCCC1)c1ccccc1OCc1ccccc1	none
COC(=O)c1cccc(NC(=O)CC2C(=O)NCCN2C(=O)c2ccc(F)cc2F)c1 (configuration not stated)	none
Cc1ccc(O)c(-c2cc(C(=O)Nc3cccnc3)[nH]n2)c1	AHR act 59.8 (no result: SR-BI HDL uptake, SR-BI DiI-HDL act)
O=[N+]([O-])c1cc(CN2CCN(c3cccc(C(F)(F)F)c3)CC2)c2cccnc2c1O	SR-BI HDL uptake inconclusive (no result: FXN GAA850 act, ABCB6 inh 2)
Cc1cc(C(=O)Nc2ccc3c(c2)OCO3)no1	AHR act 58.2
Cc1ccc(-n2[nH]c(C)c(C=Nc3ccc(Br)cn3)c2=O)cc1	AHR act 70.5
Cc1ccc(Nc2nc(-c3cccnc3)cs2)cc1Cl	none
C=CCn1c(=O)c(C(=O)Nc2ccccc2C)c(O)c2ccccc21	none (no result: AHR act)
COc1ccccc1C(=O)Nc1sc2c(c1C(N)=O)CCCC2	AHR act 55.2
COc1ccc(C(=O)NC(=S)NNC(=O)c2ccco2)cc1	none
Cn1c(=O)n(CCOc2ccccc2Cl)c2ccccc21	AHR act 59
Cc1ccc2c(c1)c1c3n2CCCNC3CCC1 (configuration not stated)	none
Cc1ccc(-n2nc3c(c2NC(=O)c2ccco2)CS(=O)(=O)C3)cc1C	none
CC(=O)N1CCn2c3c(c4cc(C)ccc42)CCCC31 (configuration not stated)	none
Cc1cc(C)n2nc(C)c(-c3ccc(Cl)cc3)c2n1	none
Cc1cc(NC(=O)c2cccc(Br)c2)n[nH]1	AHR act 73
CN(c1ccc(C(=O)N2CCCCCC2)cc1)S(=O)(=O)c1ccc(Cl)cc1	SR-BI HDL uptake 71.0
CC1=Nc2ccc(C)cc2/C1=C/c1c(N)n2oc(C)cc2nc1=O	SR-BI HDL uptake 93!
O=C(N/N=C/c1cc2c(c([N+](=O)[O-])c1)OCO2)c1ccncc1	AHR act 61
O=C(O)c1ccccc1OC(C(=O)Nc1cc(Cl)cc(Cl)c1)c1ccccc1 (configuration not stated)	none (no result: SR-BI HDL uptake, SR-BI DiI-HDL act)
O=C1CCC[C@@H]2Cc3nc4ccc(O)cc4cc3[C@@H]3CCN1[C@H]23	none (no result: AHR act, HIF activator)
COc1ccc(NC(=O)CO/N=C2\CCCc3nonc32)cc1	none
C/C(=N/NC(=O)c1ccco1)c1cccc(NC(=O)c2ccc(C)o2)c1	none
Cc1cc(-c2nnc3n2N=C(c2ccc(-c4ccccc4)cc2)CS3)n[nH]1	none
O=C(C1=C[C@@H]2[C@H]3C(=O)N(c4ccc(Cl)cc4)C(=O)[C@H]3[C@@H](C(=O)c3ccc(Cl)cc3)N2C=C1)c1ccccc1	AHR act 49.5
Oc1ccc(Nc2nc(-c3ccccc3O)nc3ccccc23)cc1	SR-BI HDL uptake 74 (no result: AHR act)
CCN=C1S/C(=C/c2ccc(-c3ccc(F)cc3)o2)C(=O)N1CC	SR-BI HDL uptake 72.0
COc1cccc2sc(NN)nc12	none
O=C(N/N=C/c1cn(Cc2ccccc2)c2ccccc12)c1ccncc1	none
CC(Sc1ncnc2ccccc12)C(=O)Nc1ccc2c(c1)OCO2 (configuration not stated)	AHR act 51.2
